High-throughput results (PubChem BioAssay)
A selection: hits, their analogues and other compounds. The true share with any hit is near 7.6%.
HEK293 NFkB inh = inhibitors of the PMA/ionomycin-induced NF-kB reporter in HEK293 cells | HEK-293 NF-kB luciferase reporter, luminescence | inhibition, % at 3 µM | actives 0.21% (n = 62,000);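 active = inhibition above the mean of all tested compounds plus 3 SD, cut at about 40% in these data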;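 also: 0% = stimulated DMSO wells and 100% = 10 µM reference inhibitor 5653914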
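Reagent: PMA plus ionomycin mix as NF-kB-activating stimulus. Assay system: NF-kB luciferase reporter HEK-293 cells. Technique: luminescence from luciferase substrate reagent. Incubation: 1 h compound pre-incubation, 16 h PMA/ionomycin at 37 °C. Benchmarks: DMSO only as uninhibited control, 10 µM reference inhibitor as full inhibition. Repeats: tested once.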
D1 allo mod = D1 dopamine receptor (human) allosteric modulation | HEK293 D1, CRE-luciferase, dopamine EC30 potentiation; actives deviate in either direction | B-score at 10 µM | actives 5.9% (n = 58,000) | AID 641;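 active = luminescence count or its row- and column-corrected plate score outside the 99.7% band of the plate's sample wells, on either side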
M1 antagonist = antagonists of rat M1 muscarinic receptor; P08482; actives 3.4% (n = 64,000); CHO-M1 cells, Fluo-4 calcium, ACh EC80 antagonist mode; hits give low values; B-score at 10 µM;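 active = calcium fluorescence response, raw or row-and-column corrected B-score, differing from the plate sample mean either way at a set confidence level, mostly lower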
Target sequence (P08482 whole entry, looked up): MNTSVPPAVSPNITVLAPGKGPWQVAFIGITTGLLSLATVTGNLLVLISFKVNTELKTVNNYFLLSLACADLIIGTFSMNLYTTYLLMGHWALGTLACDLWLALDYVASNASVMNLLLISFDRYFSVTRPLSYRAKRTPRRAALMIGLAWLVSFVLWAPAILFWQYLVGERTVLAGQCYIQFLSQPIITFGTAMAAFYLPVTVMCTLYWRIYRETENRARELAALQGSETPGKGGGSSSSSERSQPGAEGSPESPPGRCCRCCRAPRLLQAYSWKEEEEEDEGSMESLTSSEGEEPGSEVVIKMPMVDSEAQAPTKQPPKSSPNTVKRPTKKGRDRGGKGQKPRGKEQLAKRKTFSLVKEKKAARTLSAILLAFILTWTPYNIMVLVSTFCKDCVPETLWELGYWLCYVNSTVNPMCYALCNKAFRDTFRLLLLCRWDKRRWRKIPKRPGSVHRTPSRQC
Jurkat tox 60K = cytotoxicity toward Jurkat cells. Jurkat E6.1 viability, ATP luminescence, 48 h. inhibition, % at 4 µM. actives 1.2% (n = 56,000). AID 463;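 active = inhibition above the mean inhibition of all tested compounds plus 3 SD, cut at about 28% in these data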
hDAT+cocaine = modulates human dopamine transporter uptake under cocaine; Q01959; LLC-PK1 hDAT cells, [14C]-dopamine uptake with cocaine IC80; actives deviate in either direction; B-score at 10 µM; actives 1.3% (n = 110,000);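 active = Z score or B-score, a plate-position-corrected score, falls beyond the plate's 99.7% confidence bounds, in either direction; inactive = both scores lie inside the 99.7% bounds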;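 also: scored against the spread of the other compound wells on the same plate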
M1 agonist = M1 muscarinic receptor agonism; CHO-M1 cells, Fluo-4 calcium fluorescence, agonist mode; hits give high values; B-score at 10 µM; actives 3% (n = 64,000);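 active = fluorescence rise, raw or as B-score row- and column-corrected plate score, outside the 99.7% band of its plate's samples, either direction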
* hit, by the source's call; x = no result shown.

SMILES | HEK293 NFkB inh | D1 allo mod | M1 antagonist | Jurkat tox 60K | hDAT+cocaine | M1 agonist
O=C(Nc1ccc(N2CCOCC2)cc1)c1cc2ccccc2o1 | -20 | -0.45 | -0.41 | 5 | -0.016 | -0.88
COc1cc(SC)ccc1C(=O)Nc1ccc2c(c1)OCCO2 | -50 | -4.2* | -0.81 | -9 | 3.4* | 1.5
N#Cc1sc2nc3c(c(-c4cccnc4)c2c1N)CCC3 | 11 | 5.2* | -0.017 | 2 | -1.4 | 0.59
CC(C)c1nccn1S(=O)(=O)c1cc(Cl)ccc1Cl | -12 | 0.03 | 0.54 | -12 | -0.48 | -0.036
O=C(NCCO)c1ccccc1O | x | x | x | x | -9.9* | x
O=C(Cn1cnc2c(cnn2-c2ccc(Cl)cc2)c1=O)NC1CCCCC1 | 6 | 0.76 | 0.12 | 5 | 0.32 | -0.18
O=C(NCCCN1CCc2ccccc2C1)Nc1ccc(Cl)cc1 | x | x | x | x | -2.5* | x
CN(CCO)c1ncnc2nc[nH]c12 | 10 | x | 0.72* | -4 | -0.66 | 0.82
COc1ccc(C(=O)OCC(=O)NCc2ccco2)cc1OC | 9 | 1.1 | 0.98 | -7 | 0.43 | 0.29
CCCNc1nc2c(c(=O)[nH]c(=O)n2C)n1Cc1cccc(Br)c1 | 19 | 0.96 | 1.2 | x | 1.1 | 0.086
CN(c1ccccc1)c1nc(-n2ccnc2)nc(-n2ccnc2)n1 | 15 | -0.24 | -1.1 | 6 | 0.85 | 1.1
Clc1ccc(Oc2cnc3ccccc3n2)cc1 | x | x | x | x | -0.76 | x
Oc1ccc(N=Cc2ccc(O)c(O)c2)cc1 | 11 | -0.68 | 0.21 | 34* | 1.6 | -0.47
CC(=O)N=c1c(C#N)cc2c(=O)n3cccc(C)c3nc2n1CC(C)C | 3 | 0.11 | 0.017 | -4 | x | 13*
CCCCCCc1cc2cc(C(N)=O)c(=N)oc2cc1O | x | x | x | x | -0.066 | x
C=CCn1c(CSCc2ccc(C)cc2)nnc1SCC(=O)NCc1ccccc1 | x | x | x | x | 2.1* | x
COc1ccc(CC(=O)NC(CC(=O)O)c2ccc(OC)cc2)cc1 (stereo not drawn) | 22 | x | 0.24 | 3 | -0.56 | 0.043
Cc1ccc(OCC(O)Cn2c3ccccc3c3ccccc32)cc1 (stereo not drawn) | x | x | x | x | 1.7* | x
O=C(c1ccco1)N1CCN(C(=O)c2cc(-c3ccccn3)nc3ccc(Cl)cc23)CC1 | 17 | -2.1 | -0.85 | -6 | -0.78 | 5.3*
CC1=CC(C)(C)Nc2ccc(OC(=O)c3cccnc3)cc21 | 44* | -0.55 | 0.32 | 17 | 0.4 | -0.16
O=C(c1ccc(Br)s1)N1CCN(Cc2ccc3c(c2)OCO3)CC1 | 8 | -1.4 | -0.74 | 7 | 2.1* | -0.4
CCCn1c(=O)c(C(=O)Nc2c(C)n(C)n(-c3ccccc3)c2=O)c(O)c2ccccc21 | 15 | -0.17 | -11* | 1 | x | -0.013
COCCNC(=O)C1c2ccccc2C(=O)N(CCOC)C1c1ccc(F)cc1 (stereo not drawn) | 10 | -0.37 | 0.023 | x | -7.6* | -0.19
CCOc1c(Cl)cc(C(=O)NCCN2CCCCC2)cc1Cl | 1 | -0.17 | -1.4 | -10 | 1.3 | -0.65
c1ccc(CNc2ncnc3ccccc23)cc1 | 22 | x | -1.2 | 69* | -0.34 | 2.1
SMILES | HEK293 NFkB inh | D1 allo mod | M1 antagonist | Jurkat tox 60K | hDAT+cocaine | M1 agonist
Cc1cccc(N2CCN(C(=O)c3ccc(Cl)c(S(=O)(=O)NCc4ccco4)c3)CC2)c1C | 12 | 0.097 | 0.29 | 84* | x | 0.13
O=C(CSCC(=O)N1CCCCC1)Nc1nc(-c2ccccc2)c(-c2ccccc2)s1 | x | x | x | x | -0.22 | x
CC1(C)Cc2c(C#N)c(N3CCN(C(=O)c4ccccc4)CC3)nc(Cc3ccccc3)c2CO1 | x | x | x | x | 0.79 | x
CC1=C(C)C(=O)NC(Nc2nc(C)c3cc(C)cc(C)c3n2)N1 (stereo not drawn) | 1 | -3.2* | -1.7 | -1 | x | 0.9
CN(Cc1ccccc1)C(=O)C1CCCN(Cc2ccc(Cl)cc2)C1 (stereo not drawn) | x | x | x | x | 0.11 | x
C=CCN(Cc1cccc(OC)c1OC)S(=O)(=O)N(C)C | x | x | x | x | -0.0053 | x
Cn1cc(CNC(=O)COc2ccc(Cl)cc2Cl)cn1 | 14 | 0.034 | -0.29 | -4 | 0.43 | -1.4
O=C(NCc1ccc2c(c1)OCO2)c1cccc(Cl)c1 | 2 | 0.019 | 0.27 | 4 | -0.14 | -0.76
CCCCn1c(-c2nonc2N)nc2ccccc21 | x | x | x | x | 0.17 | x
O=C(CSc1ncnc2c1oc1ccccc12)N1CCCc2ccccc21 | 1 | -0.26 | -2.3 | 0 | 0.66 | 1.8
C/C(=N/Oc1nc(C)cc(C)n1)c1ccc(F)cc1 | x | x | x | x | 0.11 | x
CC(c1ccccc1)N1C(=O)CC(Sc2ncccc2C(=O)O)C1=O (stereo not drawn) | 7 | -0.36 | 0.31 | 15 | -0.43 | -0.04
O=C(NCc1ccccn1)c1ccc(Cn2cc(Br)cn2)o1 | 1 | -1.4 | 2.3* | 1 | -0.86 | 0.059
